From ChEMBL document CHEMBL4219194, “Diversity-oriented synthesis of pyrazoles derivatives from flavones and isoflavones leads to the discovery of promising reversal agents of fluconazole resistance in Candida albicans” (2018)
In brackets after ≈: the same amount, converted by molar mass.

Tests used:
Type in all cases: functional
Candida albicans [1] = assay: Antifungal activity against Candida albicans SC5314 after 48 hrs by broth microdilution method; conditions: SC5314, 48 h
Summary of the method: (§1)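 MIC80 read by broth microdilution, with fluconazole as the positive antifungal agent. Values are reported in µg/mL as means of three independent experiments. Strains: wild-type SC5314 and DSY654, which lacks the Cdr1 and Cdr2 efflux pumps.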

Candida albicans [2] = assay: Antifungal activity against CDR1 and CDR2 efflux pump deficient Candida albicans DSY654 after 48 hrs by broth microdilution method; conditions: DSY654, 48 h; summary of the method: as §1
Candida albicans [3] = assay: Antifungal activity against fluconazole-resistant Candida albicans 28A after 48 hrs by broth microdilution method
Summary of the method: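 Clinical fluconazole-resistant isolates tested in broth microdilution with the compound alone. The endpoint is MIC80, the lowest concentration giving 80% growth inhibition, in µg/mL.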

Candida albicans [4] = assay: Synergistic antifungal activity against fluconazole-resistant Candida albicans 28A after 48 hrs in presence of fluconazole by broth microdilution checkerboard method
Summary of the method: (§2)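 Checkerboard dose-response matrix on strain 28A with gradients of fluconazole and the test compound in RPMI 1640, read after 48 h at 35 °C. MIC80 is taken alone and in combination, and FICI is calculated. Synergy is FICI ≤0.5, indifference >0.5-4, and antagonism >4.0.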

Candida albicans [5] = assay: Potentiation of fluconazole-induced antifungal activity against fluconazole-resistant Candida albicans 28A assessed as fluconazole MIC80 after 48 hrs by broth microdilution checkerboard method; summary of the method: as §2
Candida albicans [6] = assay: Potentiation of fluconazole-induced antifungal activity against fluconazole-resistant Candida albicans 28A after 48 hrs by broth microdilution checkerboard method; summary of the method: as §2

SMILES | MIC80 (Candida albicans [1]) | MIC80 (Candida albicans [2]) | MIC80 (Candida albicans [3]) | MIC80 (Candida albicans [4]) | MIC80 (Candida albicans [5]) | fractional inhibitory concentration index (FICI) (Candida albicans [6])
COc1ccc(-c2c[nH]nc2-c2ccc(O)cc2O)cc1 | > 128 µg/mL | > 128 µg/mL | > 128 µg/mL | > 128 µg/mL | > 128 µg/mL | 2
Oc1ccccc1-c1cc(-c2ccccc2)[nH]n1 | 16 µg/mL (≈ 67.7 µM) | 8 µg/mL (≈ 33.9 µM) | 64 µg/mL (≈ 271 µM) | 16 µg/mL | 2 µg/mL | 0.266
COc1ccc(C2=CC(c3c(O)cc(OC)cc3OC)=NCCN2)cc1 | > 128 µg/mL | 16 µg/mL (≈ 45.1 µM) | > 128 µg/mL | > 128 µg/mL | > 128 µg/mL | 2
OCCn1cc(-c2ccc(O)cc2)c(-c2ccc(O)cc2O)n1 | > 128 µg/mL | > 128 µg/mL | > 128 µg/mL | > 128 µg/mL | > 128 µg/mL | 2
COc1ccc(-c2cn[nH]c2-c2c(O)cc(O)cc2O)cc1 | > 128 µg/mL | > 128 µg/mL | > 128 µg/mL | > 128 µg/mL | > 128 µg/mL | 2
Oc1ccc(C2=NCCNC(c3ccccc3)=C2)c(O)c1O | > 128 µg/mL | 32 µg/mL (≈ 108 µM) | > 128 µg/mL | > 128 µg/mL | > 128 µg/mL | 2
Oc1ccccc1C1=NCCNC(c2ccccc2)=C1 | > 128 µg/mL | > 128 µg/mL | > 128 µg/mL | > 128 µg/mL | > 128 µg/mL | 2
OCCn1ncc(-c2ccc(O)cc2)c1-c1ccc(O)cc1O | > 128 µg/mL | > 128 µg/mL | > 128 µg/mL | > 128 µg/mL | > 128 µg/mL | 2
OCCn1nc(-c2ccccc2)cc1-c1ccccc1O | > 128 µg/mL | 8 µg/mL (≈ 28.5 µM) | > 128 µg/mL | > 128 µg/mL | > 128 µg/mL | 2
COc1ccc(-c2cn[nH]c2-c2c(O)cc(OC)cc2OC)cc1 | > 128 µg/mL | > 128 µg/mL | > 128 µg/mL | > 128 µg/mL | > 128 µg/mL | 2
COc1ccc(-c2cnn(CCO)c2-c2ccc(O)cc2O)cc1 | > 128 µg/mL | > 128 µg/mL | > 128 µg/mL | > 128 µg/mL | > 128 µg/mL | 2
Oc1cc(O)c(-c2cc(-c3ccccc3)n[nH]2)c(O)c1 | > 128 µg/mL | > 128 µg/mL | > 128 µg/mL | 8 µg/mL | 2 µg/mL | 0.078
COc1ccc(-c2cc(-c3ccccc3)[nH]n2)c(O)c1OC | > 128 µg/mL | > 128 µg/mL | > 128 µg/mL | > 128 µg/mL | > 128 µg/mL | 2
CCn1cc(-c2ccc(OC)cc2)c(-c2ccc(O)cc2O)n1 | > 128 µg/mL | > 128 µg/mL | > 128 µg/mL | > 128 µg/mL | > 128 µg/mL | 2
Oc1ccc(-c2cn[nH]c2-c2ccc(O)cc2O)cc1 | > 128 µg/mL | > 128 µg/mL | > 128 µg/mL | > 128 µg/mL | > 128 µg/mL | 2
OCCn1ncc(-c2ccc(O)cc2)c1-c1ccc(O)c(C2OC(CO)C(O)C(O)C2O)c1O (configuration not stated) | > 128 µg/mL | > 128 µg/mL | > 128 µg/mL | > 128 µg/mL | > 128 µg/mL | 2

SMILES | MIC80 (Candida albicans [1]) | MIC80 (Candida albicans [2]) | MIC80 (Candida albicans [3]) | MIC80 (Candida albicans [4]) | MIC80 (Candida albicans [5]) | fractional inhibitory concentration index (FICI) (Candida albicans [6])
COc1ccc(-c2cnn(-c3ccccc3)c2-c2ccc(O)cc2O)cc1 | > 128 µg/mL | > 128 µg/mL | > 128 µg/mL | 16 µg/mL | 2 µg/mL | 0.141
CCn1ncc(-c2ccc(OC)cc2)c1-c1ccc(O)cc1O | > 128 µg/mL | > 128 µg/mL | > 128 µg/mL | 32 µg/mL | 2 µg/mL | 0.266
COc1ccc(-c2cnn(-c3ccc(OC)cc3)c2-c2ccc(O)cc2O)cc1 | > 128 µg/mL | > 128 µg/mL | > 128 µg/mL | > 128 µg/mL | > 128 µg/mL | 2
COc1ccc(-c2cn(CCO)nc2-c2ccc(O)cc2O)cc1 | > 128 µg/mL | > 128 µg/mL | > 128 µg/mL | > 128 µg/mL | > 128 µg/mL | 2
COc1ccc(C2=NCCNC(c3ccccc3)=C2)c(O)c1OC | > 128 µg/mL | > 128 µg/mL | > 128 µg/mL | > 128 µg/mL | > 128 µg/mL | 2
CCn1ncc(-c2ccc(O)cc2)c1-c1ccc(O)c(C2OC(CO)C(O)C(O)C2O)c1O (configuration not stated) | > 128 µg/mL | > 128 µg/mL | > 128 µg/mL | > 128 µg/mL | > 128 µg/mL | 2
CCn1cc(-c2ccc(O)cc2)c(-c2ccc(O)c(C3OC(CO)C(O)C(O)C3O)c2O)n1 (configuration not stated) | > 128 µg/mL | > 128 µg/mL | > 128 µg/mL | > 128 µg/mL | > 128 µg/mL | 2
Oc1ccc(-c2cnn(-c3ccccc3)c2-c2ccc(O)cc2O)cc1 | > 128 µg/mL | > 128 µg/mL | > 128 µg/mL | > 128 µg/mL | > 128 µg/mL | 2
Oc1ccc(-c2cc(-c3ccccc3)n[nH]2)c(O)c1O | 8 µg/mL (≈ 29.8 µM) | 8 µg/mL (≈ 29.8 µM) | > 128 µg/mL | > 128 µg/mL | > 128 µg/mL | 2
Oc1ccccc1-c1cc(-c2ccccc2)nn1-c1ccccc1 | 128 µg/mL (≈ 410 µM) | 8 µg/mL (≈ 25.6 µM) | 128 µg/mL (≈ 410 µM) | 128 µg/mL | 2 µg/mL | 1.016
Oc1ccc(-c2cn[nH]c2-c2c(O)cc(O)cc2O)cc1 | > 128 µg/mL | > 128 µg/mL | > 128 µg/mL | > 128 µg/mL | > 128 µg/mL | 2
COc1cc(O)c(C2=NCCNC(c3ccccc3)=C2)c(OC)c1 | 128 µg/mL (≈ 395 µM) | 8 µg/mL (≈ 24.7 µM) | 128 µg/mL (≈ 395 µM) | 32 µg/mL | 2 µg/mL | 0.266
Oc1ccc(-c2cc(-c3c(O)cc(O)cc3O)[nH]n2)cc1 | > 128 µg/mL | > 128 µg/mL | > 128 µg/mL | 1 µg/mL | 0.5 µg/mL | 0.012
COc1cc(O)c(-c2cc(-c3ccccc3)[nH]n2)c(OC)c1OC | 64 µg/mL (≈ 196 µM) | 2 µg/mL (≈ 6.13 µM) | 64 µg/mL (≈ 196 µM) | 16 µg/mL | 2 µg/mL | 0.266
OCC1OC(c2c(O)ccc(-c3n[nH]cc3-c3ccc(O)cc3)c2O)C(O)C(O)C1O (configuration not stated) | > 128 µg/mL | 16 µg/mL (≈ 37.2 µM) | > 128 µg/mL | > 128 µg/mL | > 128 µg/mL | 2
COc1ccc(-c2cc(-c3c(O)cc(OC)cc3OC)[nH]n2)cc1 | > 128 µg/mL | > 128 µg/mL | > 128 µg/mL | > 128 µg/mL | > 128 µg/mL | 2
